Bioassay records as filed in PubChem BioAssay.
SIAE primary: human SIAE inhibitors, primary screen, biochemical, fluorescence polarization, FP-Rh probe, 1536-well HTS. Sialate O-acetylesterase (Homo sapiens), Q9HAT2. SIAE FP-Rh probe binding. inhibition, % at 9.66 µM. 0.69% of 370,000 active;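 active means inhibition above a cutoff: mean of compounds within the control limits plus 3 SD of those, cut at about 17% in these data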;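 further: 0% = plate median of compound wells and 100% = probe without SIAE protein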
ABHD4 inh: ABHD4 inhibitors, primary screen, biochemical, fluorescence polarization, mouse; (Lyso)-N-acylphosphatidylethanolamine lipase (Mus musculus), Q8VD66; purified mABHD4, FP-Rh probe fluorescence polarization; 0.54% of 370,000 active; inhibition, % at 8.92 µM; AID 720543, 2013;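 active means inhibition exceeding the mean over every tested compound plus 3 SD, cut at about 30% in these data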;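 further: 0% = plate median of compound wells and 100% = S159A mutant with DMSO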
Target sequence (Q8VD66 whole entry, looked up): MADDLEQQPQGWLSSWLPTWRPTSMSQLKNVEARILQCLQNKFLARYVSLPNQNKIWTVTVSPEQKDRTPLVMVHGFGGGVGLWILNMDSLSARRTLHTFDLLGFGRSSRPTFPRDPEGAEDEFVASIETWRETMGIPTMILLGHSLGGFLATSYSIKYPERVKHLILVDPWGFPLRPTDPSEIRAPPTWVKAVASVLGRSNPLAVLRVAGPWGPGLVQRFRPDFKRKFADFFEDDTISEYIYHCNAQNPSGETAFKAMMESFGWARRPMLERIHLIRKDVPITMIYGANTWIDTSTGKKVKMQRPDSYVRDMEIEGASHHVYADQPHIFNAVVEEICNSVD
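system = mouse ABHD4 enzyme, wild type | medium = HEPES pH 7.0, NaCl, Pluronic buffer | also added = FP-Rh probe | incubation = Enzyme–compound pre-incubation 45 min, then probe 60 min, both 25 °C | technique = fluorescence polarization, excitation 525 nm, emission 598 nm, BODIPY TMR filters | controls = S159A mutant high control, sample median low control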
TDP2 inh: human TDP2 enzyme inhibitors, primary screen, biochemical, epi absorbance, recombinant enzyme | 0.34% of 370,000 active | T5PNP hydrolysis, p-nitrophenol absorbance 415 nm | inhibition, % at 12.8 µM | AID 720702, 2013;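 active means inhibition above the mean of all tested compounds plus 3 SD, set per campaign, cut at about 25% in these data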;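 further: 0% = DMSO with enzyme and 100% = buffer with substrate but no TDP2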
Target sequence (O95551 whole entry, looked up): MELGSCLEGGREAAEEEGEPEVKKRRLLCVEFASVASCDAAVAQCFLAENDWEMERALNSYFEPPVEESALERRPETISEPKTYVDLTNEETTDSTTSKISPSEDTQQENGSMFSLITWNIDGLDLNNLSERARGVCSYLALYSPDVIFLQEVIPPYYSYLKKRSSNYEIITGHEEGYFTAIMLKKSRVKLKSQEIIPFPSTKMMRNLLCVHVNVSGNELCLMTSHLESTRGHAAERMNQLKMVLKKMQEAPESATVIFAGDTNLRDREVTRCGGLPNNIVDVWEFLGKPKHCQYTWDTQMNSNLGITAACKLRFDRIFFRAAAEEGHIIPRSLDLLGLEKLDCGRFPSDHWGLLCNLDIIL
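Assay system: recombinant human TDP2 / Reagent: T5PNP substrate at 5 mM, a TopII-DNA adduct mimic / Measured by: epi absorbance from released p-nitrophenol / Evaluation: % inhibition relative to enzyme-containing and enzyme-free wells / Control set: enzyme-free and DMSO wells / Replicates: each compound tested once, singlicate / Schedule: enzyme reaction with compound for 2 h at 37 °C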
HTRA1 inhibitor: HTRA1 serine protease inhibitors, primary screen, biochemical, fluorescence polarization, HTS; Q92743; recombinant HTRA1, FP-rhodamine activity-based probe; inhibition, % at 5.96 µM; 0.5% of 340,000 active; AID 504803, 2011; in the data active means inhibition above about 36%;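 further: 0% = enzyme with DMSO and 100% = wells lacking enzyme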
PAD4 inh: human PAD4 inhibitors, primary screen, biochemical, fluorescence polarization, 1536-well format; Protein-arginine deiminase type-4 (Homo sapiens), Q9UM07; recombinant PAD4, RCA probe fluorescence polarization; inhibition, % at 6.36 µM; 0.41% of 330,000 active;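 active means percent inhibition above a cutoff equal to the mean of all tested compounds plus 3 SD, cut at about 15% in these data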;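 further: 0% = PAD4 with RCA probe and DMSO and 100% = probe without PAD4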
TCR CD3 inh: inhibitors of human TCR-CD3 interaction, primary screen, biochemical, fluorescence, TAMRA-labeled TCR probe; 0.37% of 360,000 active; AID 651800, 2012; T-cell receptor (TCR); inhibition, % at 9.4 µM; in the data active means inhibition above about 19%;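 further: recombinant mutant TCR 2C K166C tagged with TAMRA read by polarization; 0% = receptor in buffer alone and 100% = receptor with positive control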
ABHD4 confirm: ABHD4 inhibitors, retest, confirmation, biochemical, fluorescence polarization, mouse | shares compounds with ABHD4 inh | purified mABHD4, FP-Rh probe fluorescence polarization | inhibition, % at 8.92 µM | 55% of 1,800 active | AID 720658, 2013;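 active means mean inhibition across replicates above the hit cutoff set in the primary screen, cut at about 30% in these data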;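 further: 0% = wild-type ABHD4 with DMSO and 100% = catalytically dead S159A mutant with DMSO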
TDP2 inh conf: human TDP2 enzyme inhibitors, retest, confirmation, biochemical, epi absorbance, recombinant enzyme; shares compounds with TDP2 inh; absorbance read-out; 22% of 1,100 active; AID 743263, 2014; inhibition, % at 12.8 µM; in the data active means inhibition above about 25%;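 further: 0% = vehicle with enzyme and 100% = no enzyme buffer only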
SIAE inh conf: human SIAE inhibitors, retest, confirmation, biochemical, fluorescence polarization, FP-Rh probe, triplicate. AID 1117263, 2014. shares compounds with SIAE primary. inhibition, % at 9.66 µM. 13% of 2,300 active. SIAE FP-Rh activity-based probe;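 active means mean inhibition of the replicates above the hit cutoff set in the primary screen, cut at about 17% in these data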;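 further: 0% = SIAE with DMSO and probe and 100% = probe without SIAE; inhibitors lower polarization as more probe stays unbound to SIAE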
The depositor's hits bear a star; / = no result given. In the library only some 2% were active in any assay of this set; here they are far more common.

SMILES | SIAE primary | ABHD4 inh | TDP2 inh | HTRA1 inhibitor | PAD4 inh | TCR CD3 inh | ABHD4 confirm | SIAE inh conf | others
COC(=O)Cc1csc(Nc2ccc(F)c(Cl)c2)n1 | 21.6* | 35.9* | 3.4 | -0.2 | -6.5 | -0.7 | -2.5 | 3.4
CC(C)(C)CCN1C[C@@H]2C(CNC(=O)c3cc(Cl)cc(Cl)c3)[C@@H]2C1 (some centres undefined) | -2.0 | 1.5 | 1.3 | / | / | / | / | /
O=C(c1cccc(S(=O)(=O)N2CCCC2)c1)N1CCN(c2ccccc2)CC1 | 9.2 | -1.3 | -0.1 | 3.5 | -0.5 | -2.5 | / | /
O=C(NC(=S)Nc1cccc2c(O)cccc12)c1ccco1 | 17.2* | 30.1* | 12.6 | 3.3 | 1.1 | 3.8 | 3.8 | 1.6
[O-][n+]1c2c(c3c4non(O)c4ccc31)CCCC2 | 31.4* | 35.4* | 10.5 | 20.0 | -3.6 | 7.7 | 26.6 | 28.4*
COc1ccc(NC(=S)NNc2ccc([N+](=O)[O-])cc2S(=O)(=O)Nc2ccc(C)cc2C)cc1 | 47.3* | 39.0* | -4.1 | 5.2 | -2.6 | -3.8 | 38.0* | -5.3
CCCCNc1ccc2c3c(cccc13)C(=O)N(CCCC)C2=O | 19.3* | 52.1* | -11.5 | 18.9 | / | 3.6 | 68.2* | 18.1*
COc1cccc2c(=O)c3c([nH]c12)OC(C)(C)C3 | 4.2 | 3.6 | -3.5 | 0.8 | 4.2 | -4.7 | / | /
Cc1ccc2c(c1)C(CS(=O)(=O)NC1CCCC1)NC2 (centres undefined) | -2.1 | 0.4 | 1.9 | / | / | / | / | /
COc1ccc(Cc2nc3ccc(C(=O)N(C)CC4COCCO4)cc3o2)cc1 (centres undefined) | -3.1 | -7.8 | -11.2 | 4.4 | 2.6 | 0.7 | / | /
Cc1ccc(S(=O)(=O)N2CCN(C(=O)Cn3nc(C(=O)O)c4ccccc4c3=O)CC2)cc1 | -8.1 | -5.8 | -25.4 | / | -1.9 | 5.5 | / | /
N#CC1=C(N)Oc2n[nH]c(-c3cccs3)c2C1c1ccoc1 (centres undefined) | 9.4 | 11.5 | 6.7 | 9.7 | -2.0 | 2.0 | / | /
Cn1c(=O)c2cc(NC(=O)CCc3cccnc3)ccc2n1Cc1cccc(C(F)(F)F)c1 | 0.2 | 7.3 | 7.5 | / | / | 1.6 | / | /
O=[N+]([O-])c1cc(/C=N/Nc2nc3ccccc3[nH]2)c(O)cc1O | 22.7* | 49.3* | 3.4 | / | -3.9 | -1.1 | 72.0* | 21.6*
Cn1nccc1NC(=O)CSCC(=O)O | 9.9 | -3.8 | 4.3 | -1.6 | -3.0 | 2.5 | / | /
COc1ccc(C2CC(=O)C(c3cccc(C)c3)=CN2Cc2ccccc2)cc1 (centres undefined) | -2.2 | 5.9 | -1.9 | / | / | -1.0 | / | /
CCCCCCc1c(O)c2ccccc2[nH]c1=O | 0.0 | 11.5 | -2.1 | 9.1 | 1.8 | 0.6 | / | /
CC1(C)CC(N=C2C([N+](=O)[O-])=CC=C3C2=NC2(CCCCC2)N3O)CC(C)(C)N1 | 6.9 | -2.0 | 12.1 | 22.6 | 0.8 | 5.5 | / | /
COc1cc(/C=N/NC(=O)C(Cc2c[nH]c3ccccc23)NC(=O)OCC(C)C)cc([N+](=O)[O-])c1O (centres undefined) | 55.1* | 36.2* | 2.1 | 26.6 | 4.0 | -2.4 | 49.5* | 43.8*
CN(C)c1ccc(NC(=S)Nc2ccc3c(c2)c(=O)n(C)n3-c2ccc(C(C)(C)C)cc2)cc1 | 19.9* | 30.8* | 3.0 | / | / | -8.1 | 44.9* | 8.2
Cc1cccc(C=Nc2ccc3c4c(cccc24)CC3)c1O | 20.6* | 33.5* | -5.0 | 11.3 | -13.4 | 1.2 | 10.8 | 7.1
COc1ccc(-n2nc(C(=O)NCC(=O)NCC3CCCO3)c3ccccc3c2=O)c(OC)c1 (centres undefined) | -8.2 | -10.1 | -3.1 | 4.7 | -2.1 | -0.7 | / | /
CCCCCCCCSC1=CC(=O)C(OC)=C(OC)C1=O | 20.9* | 39.2* | 10.4 | -7.8 | / | -5.1 | 52.2* | 5.5
O=C(Nc1nnc([C@H]2C[C@H](O)[C@@H](CO)O2)s1)Nc1cccc2c1CCCC2 | -8.5 | -3.1 | -2.5 | / | / | -7.4 | / | /
COc1ccc(Oc2c(Cl)cnn(-c3ccc(C(C)C)c(C)c3)c2=O)cc1 | 2.5 | 2.5 | -3.8 | / | / | / | / | /
SMILES | SIAE primary | ABHD4 inh | TDP2 inh | HTRA1 inhibitor | PAD4 inh | TCR CD3 inh | ABHD4 confirm | SIAE inh conf | others
CCN(CC)CCNC(=O)c1c(O)c2cc(OC)c(OC)cc2[nH]c1=O | 5.9 | 13.7 | 24.6* | 3.9 | -2.2 | 1.5 | / | / | TDP2 inh conf=4.8
COc1ccc2[nH]c3c(C)c4ccncc4c(C)c3c2c1 | 21.3* | 31.7* | 12.5 | 22.4 | -0.5 | -5.5 | 57.0* | 19.8*
Brc1ccc(-c2ccc(/C=N/Nc3nc4ccccc4[nH]3)o2)cc1 | 19.2* | 32.5* | -2.9 | 9.9 | 0.6 | -0.5 | 59.4* | 33.8*
NS(=O)(=O)c1ccc(NC(=O)COC(=O)CCCN2C(=O)c3cccc4cccc(c34)C2=O)cc1 | -10.0 | -9.7 | 2.0 | -4.8 | -2.2 | 5.0 | / | /
CCCCCCn1c(=O)[nH]c2nc3cc(N)ccc3nc2c1=O | 18.1* | 49.8* | 10.6 | / | 12.8 | 16.4 | 40.2* | 11.7
Cn1c(CNc2ccccc2O)nc2ccccc21 | 19.4* | 31.2* | 17.9 | 18.9 | -4.9 | 4.3 | 9.7 | 10.4
Oc1cccc2c(NC(=S)Nc3ccc(SC(F)F)cc3)cccc12 | 19.0* | 40.0* | 5.8 | 23.4 | -2.1 | -5.1 | -1.9 | 2.5
O=C(NC(=S)Nc1cccc2c(O)cccc12)c1ccccc1[N+](=O)[O-] | 23.0* | 48.0* | 3.5 | 7.8 | -2.3 | 10.9 | -10.7 | -4.2
COc1ccccc1N1CCN(C(=O)C(C)CS(=O)(=O)c2ccc3c(c2)NC(=O)CS3)CC1 (centres undefined) | -8.4 | 4.8 | -6.3 | -1.1 | -2.7 | -3.1 | / | /
CCCC(=O)Nc1c2c(nc3ccccc13)N(c1ccccc1)CC2 | / | / | / | -3.2 | -5.8 | / | / | /
O=[N+]([O-])c1cccc(C=NNc2ccc3ccccc3n2)c1O | 17.2* | 36.8* | 6.8 | 23.3 | / | -1.3 | 37.4* | 3.4
COc1cc(C2C(C#N)=C(N)Oc3n[nH]c(-c4cccs4)c32)cc(OC)c1O (centres undefined) | -7.1 | 11.8 | 37.1* | 2.3 | 9.9 | 1.4 | / | / | TDP2 inh conf=8.4
